In ChEMBL document CHEMBL1142319, “New antitumor imidazo[2,1-b]thiazole guanylhydrazones and analogues” (2008):
Activity calls are given as the source filed them. No cut-off for these calls is given here.

Tests used:
HL-60 [1] = assay: Induction of apoptosis in human HL60 cells assessed as chromatin condensation at 5 uM after 3 hrs; assay type: functional, cell-based
How it was run: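 HL-60 cells on glass coverslips treated 3 h with 5 µM. Cells fixed in 4% paraformaldehyde in PBS and stained with Hoechst 0.1 µg/mL. Nuclear morphology (chromatin condensation, apoptotic bodies) scored by fluorescence microscopy. Experiment repeated at least twice.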

Cancer cell lines [2] = assay: Inhibition of human renal cancer cells; assay type: functional; conditions: for TGI: read-out: pTGI (converted)
How it was run: (§1)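 NCI 60-cell-line panel, with results grouped by tissue subpanel. Compounds dissolved in DMSO and tested at five 10-fold dilutions, top concentration 10^-4 M. Values given as -log molar concentration for 50% growth inhibition (pGI50), total growth inhibition (pTGI) and 50% cell kill (pLC50), with subpanel means calculated.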

HL-60 [3] = assay: Effect on energy metabolism assessed as increase in AMP/ATP ratio in human HL60 cells at 5 uM after 3 hrs; assay type: functional, cell-based
How it was run: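 HL-60 cells treated 3 h with 5 µM. Adenine nucleotide levels measured and the AMP/ATP ratio calculated from them. Mean ± SEM of triplicate determinations.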

Cancer cell lines [4] = assay: Inhibition of human ovarian cancer cells; assay type: functional; conditions: for TGI: read-out: pTGI (converted); how it was run: as §1
Leukemia cell = assay: Inhibition of human leukemia cells; assay type: functional; conditions: for TGI: read-out: pTGI (converted); how it was run: as §1
Cancer cell lines [5] = assay: Inhibition of human breast cancer cells; assay type: functional; conditions: for TGI: read-out: pTGI (converted); how it was run: as §1
HL-60 [6] = assay: Increase in peroxide formation in human HL60 cells at 5 uM after 3 hrs; assay type: functional, cell-based
How it was run: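 Intracellular peroxides measured in HL-60 cells after 3 h at 5 µM. Cells incubated with 5 µM DCF-DA for 30 min at 37 °C, then read by flow cytometry. Mean ± SEM of triplicates.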

HL-60 [7] = assay: Induction of cell death in human HL60 cells at 2 uM by propidium iodide staining method; assay type: functional
How it was run: (§2)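 HL-60 cells in RPMI 1640 with 10% FBS and 2 mM glutamine at 37 °C, 5% CO2, exposed for 24 h to compound diluted in medium from DMSO. Cells were counterstained with propidium iodide (5 µg/mL) for plasma membrane integrity and analysed by flow cytometry. The readout is the percentage of PI-positive cells.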

[8] = biological target: T1, S-adenosylmethionine decarboxylase proenzyme (Homo sapiens) (UniProt P17707); assay: Inhibition of human S-adenosyl methionine decarboxylase in HL60 cells at 1 to 100 uM; assay type: cell-based; conditions: HL-60
T1 sequence (whole entry): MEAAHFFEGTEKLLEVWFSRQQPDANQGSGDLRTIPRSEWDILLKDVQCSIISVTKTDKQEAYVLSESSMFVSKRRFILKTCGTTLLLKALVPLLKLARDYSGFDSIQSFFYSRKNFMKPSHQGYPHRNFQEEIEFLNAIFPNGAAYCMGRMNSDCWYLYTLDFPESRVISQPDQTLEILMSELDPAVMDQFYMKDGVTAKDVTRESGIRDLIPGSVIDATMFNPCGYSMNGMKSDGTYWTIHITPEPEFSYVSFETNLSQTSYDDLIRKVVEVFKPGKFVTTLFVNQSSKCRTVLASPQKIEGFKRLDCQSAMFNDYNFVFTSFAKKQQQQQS

HL-60 [9] = assay: Induction of cell death in human HL60 cells assessed as LDH release at 5 uM after 24 hrs; assay type: functional, cell-based
How it was run: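 HL-60 cells exposed 24 h to 5 µM. Medium aliquots collected and LDH activity determined spectrophotometrically from NADH at 340 nm. One typical experiment shown, repeated at least twice.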

HL-60 [10] = assay: Cell cycle arrest in human HL60 cells assessed as accumulation at G0/G1 phase at 2 uM; assay type: functional
How it was run: (§3)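 HL-60 cells kept in RPMI 1640 with 10% FBS and 2 mM glutamine at 37 °C, 5% CO2. Treated 24 h at 2 µM from DMSO stock diluted in medium. Cells fixed in cold 70% ethanol and stained with propidium iodide 50 µg/mL plus RNAase 10 µg/mL for 30 min. DNA profiles read by flow cytometry on ≥10 000 cells, and phase percentages calculated.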

HL-60 [11] = assay: Induction of apoptosis in human HL60 cells assessed as caspase activity after 4 hrs; assay type: functional, cell-based
How it was run: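 HL-60 cells treated 4 h across a range of concentrations. DEVD-cleaving caspase (DEVDase) activity measured fluorimetrically in cell extracts. One typical experiment shown, repeated at least twice.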

Melanoma cell = assay: Inhibition of human melanoma cells; assay type: functional; conditions: for TGI: read-out: pTGI (converted); how it was run: as §1
Cancer cell lines [12] = assay: Inhibition of human CNS cancer cells; assay type: functional; conditions: for TGI: read-out: pTGI (converted); how it was run: as §1
HL-60 [13] = assay: Effect on cell growth in human HL60 cells assessed as cell number per mL at 2 uM; assay type: functional; set-up: scale not given here
How it was run: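 HL-60 cells in RPMI 1640 with 10% FBS and 2 mM glutamine, 37 °C, 5% CO2, doubling time about 24 h. Exposed 24 h to 2 µM compound diluted from DMSO into medium. Cells per mL counted with a Coulter counter.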

Cancer cell lines [14] = assay: Inhibition of human prostate cancer cells; assay type: functional; conditions: for TGI: read-out: pTGI (converted); how it was run: as §1
Cancer cell lines [15] = assay: Inhibition of human colon cancer cells; assay type: functional; conditions: for TGI: read-out: pTGI (converted); how it was run: as §1
HL-60 [16] = assay: Disruption of mitochondrial membrane potential in human HL60 cells at 5 uM after 1 hr; assay type: functional, cell-based
How it was run: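 HL-60 cells exposed to 5 µM for 1 h, then loaded with 40 nM DiOC6 for 40 min at 1 × 10⁶ cells/mL, 37 °C, in the dark. Mitochondrial membrane potential read by flow cytometry. Mean ± SEM of triplicate determinations.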

HL-60 [17] = assay: Cell cycle arrest in human HL60 cells assessed as accumulation at G2/M phase at 2 uM; assay type: functional; how it was run: as §3
Cancer cell lines [18] = assay: Inhibition of human non-small cell lung cancer cells; assay type: functional; conditions: for TGI: read-out: pTGI (converted); how it was run: as §1
HL-60 [19] = assay: Cell cycle arrest in human HL60 cells assessed as accumulation at S phase at 2 uM; assay type: functional; how it was run: as §3
HL-60 [20] = assay: Cell cycle arrest in human HL60 cells assessed as accumulation at S phase at 10 uM; assay type: functional
How it was run: (§4)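 HL-60 cells growing exponentially in RPMI 1640 with 10% FBS and 2 mM glutamine at 37 °C under 5% CO2. Compound was dissolved in DMSO, diluted in medium and applied for 24 h. Cells were fixed in cold 70% ethanol and stained with 50 µg/mL propidium iodide plus 10 µg/mL RNase for 30 min. DNA content was read by flow cytometry (≥10,000 cells) and the percentage of cells in each phase calculated.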

HL-60 [21] = assay: Effect on cell growth in human HL60 cells assessed as cell number per mL at 10 uM; assay type: functional
How it was run: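 HL-60 cells grown in RPMI 1640 with 10% FBS and 2 mM glutamine at 37 °C, 5% CO2 (doubling time about 24 h). Compound was taken from a DMSO stock, diluted in medium and applied for 24 h. Growth was assessed by Coulter cell counting, reported as cells/mL.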

HL-60 [22] = assay: Induction of cell death in human HL60 cells at 10 uM by propidium iodide staining method; assay type: functional; how it was run: as §2
HL-60 [23] = assay: Cell cycle arrest in human HL60 cells assessed as accumulation at G2/M phase at 10 uM; assay type: functional; how it was run: as §4
HL-60 [24] = assay: Cell cycle arrest in human HL60 cells assessed as accumulation at G0/G1 phase at 10 uM; assay type: functional; how it was run: as §4

## COc1cc([N+](=O)[O-])c(OC)cc1-c1nc2sc(Cl)cn2c1/C=N\NC1=NCCN1
HL-60 [1]
  Activity: Active
Cancer cell lines [2]
  GI50: 1.35 µM
  TGI: 3.39 µM
HL-60 [3]
  Activity: Active
Cancer cell lines [4]
  GI50: 0.741 µM
  TGI: 1.86 µM
Leukemia cell
  GI50: 2.63 µM
Cancer cell lines [5]
  GI50: 1.82 µM
  TGI: 42.7 µM
HL-60 [6]
  Activity: Active
HL-60 [7]
  Activity: 22%
[8]
  Activity: Active
HL-60 [9]
  Activity: Active
HL-60 [10]
  Activity: 33.1%
HL-60 [11]
  Activity: Dose-dependent effect
Melanoma cell
  GI50: 1.26 µM
  TGI: 3.89 µM
Cancer cell lines [12]
  GI50: 0.646 µM
  TGI: 2.09 µM
HL-60 [13]
  Activity: 485
Cancer cell lines [14]
  GI50: 0.759 µM
  TGI: 1.15 µM
Cancer cell lines [15]
  GI50: 0.501 µM
  TGI: 2.95 µM
HL-60 [16]
  Activity: Active
HL-60 [17]
  Activity: 15.1%
Cancer cell lines [18]
  GI50: 0.933 µM
  TGI: 4.79 µM
HL-60 [19]
  Activity: 51.9%

## Cc1nn2c(/C=N/NC(=N)N)c(-c3ccc(Cl)c([N+](=O)[O-])c3)nc2s1
HL-60 [1]
  Activity: Active
Cancer cell lines [2]
  GI50: 1.23 µM
  TGI: 3.63 µM
HL-60 [3]
  Activity: Active
Cancer cell lines [4]
  GI50: 1.48 µM
  TGI: 4.27 µM
Leukemia cell
  GI50: 0.575 µM
  TGI: 3.63 µM
Cancer cell lines [5]
  GI50: 1.02 µM
  TGI: 6.92 µM
HL-60 [6]
  Activity: Active
HL-60 [7]
  Activity: 31%
[8]
  Activity: Active
HL-60 [9]
  Activity: Active
HL-60 [10]
  Activity: 29.9%
HL-60 [11]
  Activity: Dose-dependent effect
Melanoma cell
  GI50: 1.45 µM
  TGI: 2.95 µM
Cancer cell lines [12]
  GI50: 1.23 µM
  TGI: 9.77 µM
HL-60 [13]
  Activity: 410
Cancer cell lines [14]
  GI50: 1.1 µM
  TGI: 2.63 µM
Cancer cell lines [15]
  GI50: 0.646 µM
  TGI: 2.82 µM
HL-60 [16]
  Activity: Active
HL-60 [17]
  Activity: 16.5%
Cancer cell lines [18]
  GI50: 3.31 µM
  TGI: 11.5 µM
HL-60 [19]
  Activity: 53.6%

## CC(/C=N/NC(=N)N)=N\NC(=N)N [MITOGUAZONE]
Cancer cell lines [2]
  GI50: 20 µM
  TGI: 501 µM
Cancer cell lines [4]
  GI50: 15.8 µM
  TGI: 316 µM
Leukemia cell
  GI50: 7.94 µM
  TGI: 631 µM
Cancer cell lines [5]
  GI50: 15.8 µM
  TGI: 316 µM
Melanoma cell
  GI50: 39.8 µM
  TGI: 316 µM
Cancer cell lines [12]
  GI50: 20 µM
  TGI: 251 µM
HL-60 [20]
  Activity: 40.9%
Cancer cell lines [14]
  GI50: 100 µM
  TGI: 1580 µM
Cancer cell lines [15]
  GI50: 12.6 µM
  TGI: 501 µM
HL-60 [21]
  Activity: 702
HL-60 [22]
  Activity: 5.2%
HL-60 [23]
  Activity: 15.5%
HL-60 [24]
  Activity: 43.6%
Cancer cell lines [18]
  GI50: 25.1 µM
  TGI: 316 µM
